Laboratory results: ChEMBL document CHEMBL3779860, “A Designed Tryptophan- and Lysine/Arginine-Rich Antimicrobial Peptide with Therapeutic Potential for Clinical Antibiotic-Resistant Candida albicans Vaginitis” (J Med Chem, 2016)
Calls of active or inactive are those of the source. The calls are words filed in the database; no cut-off is given here.

What was measured:
[1] = system: Candida albicans; assay: Antimicrobial activity against antibiotic resistant Candida albicans clinical isolate 08032710 compound treated in PBS solution measured after 36 hrs by disc diffusion method; type: functional; conditions: isolate 08032710, 36 h
In short: (§1)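 Salt-tolerance test: peptide at 2 mg/mL was prepared in sterile ddH2O, in 150 mM NaCl, or in PBS (150 mM NaCl, 2.7 mM KCl, 1.5 mM KH2PO4, 8 mM K2HPO4, pH 7.2). Anti-C. albicans activity was then assessed by inhibition zone on Sabouraud medium with 0.7% agar.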

[2] = system: Candida albicans; assay: Antimicrobial activity against antibiotic resistant Candida albicans clinical isolate 08030809 compound treated in NaCl solution measured after 36 hrs by disc diffusion method; type: functional; conditions: isolate 08030809, 36 h; in short: as §1
[3] = system: Candida albicans; assay: Antimicrobial activity against antibiotic resistant Candida albicans clinical isolate 08032710 compound treated in NaCl solution measured after 36 hrs by disc diffusion method; type: functional; conditions: isolate 08032710, 36 h; in short: as §1
[4] = system: Candida albicans; assay: Antimicrobial activity against antibiotic resistant Candida albicans clinical isolate 08032815 compound treated in NaCl solution measured after 36 hrs by disc diffusion method; type: functional; conditions: isolate 08032815, 36 h; in short: as §1
[5] = system: Candida albicans; assay: Antimicrobial activity against antibiotic resistant Candida albicans clinical isolate 08032821 compound treated in NaCl solution measured after 36 hrs by disc diffusion method; type: functional; conditions: isolate 08032821, 36 h; in short: as §1
[6] = system: Candida albicans; assay: Antimicrobial activity against antibiotic resistant Candida albicans clinical isolate 08030809 compound treated in double distilled water measured after 36 hrs by disc diffusion method; type: functional; conditions: isolate 08030809, 36 h; in short: as §1
[7] = system: Candida albicans; assay: Antimicrobial activity against antibiotic resistant Candida albicans clinical isolate 08032710 compound treated in double distilled water measured after 36 hrs by disc diffusion method; type: functional; conditions: isolate 08032710, 36 h; in short: as §1
[8] = Ratio of HC50 for human RBC to MIC for Candida albicans ATCC 2002
[9] = system: Candida albicans; assay: Antimicrobial activity against antibiotic resistant Candida albicans clinical isolate 08022710 after 16 hrs by broth dilution method; type: functional; conditions: isolate 08022710, 16 h
In short: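 Broth microdilution in Sabouraud liquid medium. Samples are stocks in 0.9% NaCl, 10 µL added to 90 µL broth plus 100 µL of 2 × 10^5 CFU/mL yeast suspension. Incubated 16 h at 28°C, growth read by A600. MIC is the lowest concentration completely inhibiting growth; mean of three independent experiments.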

[10] = system: Candida albicans; assay: Antimicrobial activity against antibiotic resistant Candida albicans clinical isolate 08030809 assessed as clone count at MIC after 3 hrs by colony counting assay (reference value: 3687 +/- 543 CFU); type: functional
[11] = system: Candida albicans; assay: Antimicrobial activity against antibiotic resistant Candida albicans clinical isolate 08030809 assessed as clone count at MIC after 12 hrs by colony counting assay (reference value: 54153 +/- 8769 CFU); type: functional
[12] = system: Candida albicans; assay: Antimicrobial activity against antibiotic resistant Candida albicans clinical isolate 08030809 assessed as clone count at 5 times MIC after 3 hrs by colony counting assay (reference value: 3687 +/- 543 CFU); type: functional
[13] = system: Candida albicans; assay: Antimicrobial activity against antibiotic resistant Candida albicans clinical isolate 08030809 assessed as clone count at 5 times MIC after 6 hrs by colony counting assay (reference value: 14536 +/- 2467 CFU); type: functional
[14] = system: Candida albicans; assay: Antimicrobial activity against antibiotic resistant Candida albicans clinical isolate 08030809 assessed as clone count at 5 times MIC after 24 hrs by colony counting assay (Rvb > 10^5 CFU); type: functional
[15] = system: Candida albicans; assay: Antimicrobial activity against antibiotic resistant Candida albicans clinical isolate 08030809 assessed as clone count at 10 times MIC after 24 hrs by colony counting assay (Rvb > 10^5 CFU); type: functional
[16] = system: Mus musculus; assay: Antiinflammatory activity in antibiotic resistant Candida albicans clinical isolate 08030809 induced mouse vaginitis model assessed as reduction in IL-10 secretion in vaginal tissue administered as intravaginal instillation measured on day 10 by ELISA; type: functional, organism-based; conditions: Vagina
In short: (§2)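 Same estradiol-primed mouse model, infected intravaginally with C. albicans 08030809 and treated by intravaginal instillation (20 µL/mouse). Vaginal canals excised on day 10 of treatment and homogenised in 0.9% NaCl. Supernatant taken after 2,000 g for 15 min. TNF-α, IL-6, IL-1β and IL-10 measured by ELISA. Mean ± SE of three independent experiments; unpaired t-test versus vehicle.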

[17] = system: Mus musculus; assay: Antiinflammatory activity in antibiotic resistant Candida albicans clinical isolate 08030809 induced mouse vaginitis model assessed as reduction in IL-1beta secretion in vaginal tissue administered as intravaginal instillation measured on day 10 by ELISA; type: functional, organism-based; conditions: Vagina; in short: as §2
[18] = system: Mus musculus; assay: Antiinflammatory activity in antibiotic resistant Candida albicans clinical isolate 08030809 induced mouse vaginitis model assessed as microabscess number in vaginal tissue at 50 ug administered as intravaginal instillation measured on day 6 by hematoxylin-eosin staining based microscopic method (reference value: 61); type: functional, Vagina
In short: (§3)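 Mice given weekly subcutaneous estradiol valerate (0.5 mg in 0.1 mL vegetable oil) 72 h before infection. Infected intravaginally with 20 µL of 10^7 CFU/mL C. albicans 08030809. Intravaginal instillation of 20 µL daily for 16 days. Vaginal canals excised after lavage, formalin-fixed, paraffin-embedded, HE-stained. Microabscesses counted per high-power field over 6 fields per section, three independent experiments.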

[19] = system: Mus musculus; assay: Antiinflammatory activity in antibiotic resistant Candida albicans clinical isolate 08030809 induced mouse vaginitis model assessed as reduction in microabscess number in vaginal tissue at 50 ug administered as intravaginal instillation measured after 16 days by hematoxylin-eosin staining based microscopic method; type: functional, organism-based; conditions: Vagina; in short: as §3
[20] = system: Mus musculus; assay: Antiinflammatory activity in antibiotic resistant Candida albicans clinical isolate 08030809 induced mouse vaginitis model assessed as reduction in TNF-alpha secretion in vaginal tissue at 50 ug administered as intravaginal instillation measured on day 10 by ELISA; type: functional, Vagina; in short: as §2
[21] = system: Mus musculus; assay: Antiinflammatory activity in antibiotic resistant Candida albicans clinical isolate 08030809 induced mouse vaginitis model assessed as reduction in IL-6 secretion in vaginal tissue at 20 ug administered as intravaginal instillation measured on day 10 by ELISA; type: functional, Vagina; in short: as §2
[22] = system: Mus musculus; assay: Antiinflammatory activity in antibiotic resistant Candida albicans clinical isolate 08030809 induced mouse vaginitis model assessed as reduction in IL-10 secretion in vaginal tissue at 20 ug administered as intravaginal instillation measured on day 10 by ELISA; type: functional, Vagina; in short: as §2
[23] = system: Candida albicans; assay: Antimicrobial activity against antibiotic resistant Candida albicans clinical isolate 08030809 in mouse vaginitis model assessed as colony count in lavage liquid of vagina at 20 ug administered as intravaginal instillation measured on day 16; type: functional
[24] = system: Candida albicans; assay: Antimicrobial activity against antibiotic resistant Candida albicans clinical isolate 08030809 in mouse vaginitis model assessed as decrease in colony count in lavage liquid of vagina at 20 ug administered as intravaginal instillation measured on day 11; type: functional
[25] = system: Candida albicans; assay: Antimicrobial activity against antibiotic resistant Candida albicans clinical isolate 08030809 in mouse vaginitis model assessed as decrease in colony count in lavage liquid of vagina at 50 ug administered as intravaginal instillation measured on day 11; type: functional
[26] = system: Candida albicans; assay: Effect on cell morphology in antibiotic resistant Candida albicans clinical isolate 08030809 assessed as cell swelling at MIC to 2.5 times MIC after 30 mins by scanning electron microscopy; type: functional, organism-based
In short: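 Exponential-phase C. albicans 08030809 was washed in PBS and resuspended in Sabouraud medium. Cells were treated 30 min at 37°C alongside a vehicle control. They were then fixed in 2.5% glutaraldehyde (4°C, 2 h) and 1% osmium tetroxide, dehydrated through graded ethanol, freeze-dried from tert-butanol, gold-coated and imaged by SEM. Images are typical of three experiments.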

**Q.** Which results are given for H-VKRWKKWRWKWKKWV-NH2?
**A.** MIC [1]: 2.79 µg/mL; MIC [2]: 1.4 µg/mL; MIC [3]: 2.79 µg/mL; MIC [4]: 2.79 µg/mL; MIC [5]: 2.65 µg/mL; MIC [6]: 1.4 µg/mL; MIC [7]: 2.79 µg/mL; Ratio [8]: 542; MIC [9]: 4.69 µg/mL; Activity [10]: 0 CFU; Activity [11]: 0 CFU; Activity [12]: 0 CFU; Activity [13]: 0 CFU; Activity [14]: 0 CFU; Activity [15]: 0 CFU; Activity [16]: Dose-dependent effect; Activity [17]: Dose-dependent effect; Activity [18]: 7; Activity [19]: Active; inhibition (INH) [20]: 53%; inhibition (INH) [21]: 46%; inhibition (INH) [22]: 39%; Activity [23]: 5.4 ×10³ CFU/ml; inhibition (INH) [24]: 37%; inhibition (INH) [25]: 66%; Activity [26]: Active
